pEC50, pIC50: −log10 of the molar value.
Legend:
[1] = system: Human betaherpesvirus 5; test: Antiviral activity against human cytomegalovirus AD169 in HEL cells assessed as reduction of plaque formation after 7 days; format: functional, organism-based; conditions: Human betaherpesvirus 5, AD169, HEL, 168 h
In short: (§1)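 Confluent HEL fibroblasts infected with HCMV (Davis or AD-169) at 100 PFU per well; after 2 h adsorption, residual virus removed and medium with serial compound concentrations added (duplicate wells). Incubated 7 days; EC50 taken as concentration reducing plaque formation by 50%.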

[2] = system: Human betaherpesvirus 5; test: Antiviral activity against human cytomegalovirus Davis in HEL cells assessed as reduction of plaque formation after 7days; format: functional, organism-based; conditions: Human betaherpesvirus 5, Davis, 168 h; in short: as §1
[3] = system: Human alphaherpesvirus 3; test: Antiviral activity against thymidine kinase expressing Varicella-Zoster virus OKA assessed as reduction of plaque formation; format: functional, organism-based; conditions: Human alphaherpesvirus 3, OKA
[4] = system: Human alphaherpesvirus 3; test: Antiviral activity against thymidine kinase deficient Varicella-Zoster virus 07/1 assessed as reduction of plaque formation; format: functional, organism-based; conditions: Human alphaherpesvirus 3, 07/1
In short: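 Plaque reduction assay in HEL cells against TK+ (OKA) and TK- (07/1) VZV strains; virus input 100 PFU; EC50 as concentration giving 50% plaque reduction.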

[5] = Cytotoxicity against HEL cells assessed as cell morphology after 7 days; format: cell-based; conditions: human
In short: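 Uninfected confluent HEL cultures exposed to compounds; MCC recorded as lowest concentration producing a microscopically detectable alteration of normal cell morphology at day 7.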

[6] = Cytotoxicity against HEL cells assessed as cell growth after 7 days; format: cell-based; conditions: human
[7] = system: Human respirovirus 3; test: Antiviral activity against parainfluenza 3 virus in Vero cells assessed as reduction of virus plaque formation after 7 days; format: functional, organism-based; conditions: Human respirovirus 3, Vero, 168 h
[8] = system: Mammalian orthoreovirus 1; test: Antiviral activity against reovirus1 virus in Vero cells assessed as reduction of virus plaque formation after 7 days; format: functional, organism-based; conditions: Mammalian orthoreovirus 1, Vero, 168 h
[9] = system: Sindbis virus; test: Antiviral activity against sindbis virus in Vero cells assessed as reduction of virus plaque formation after 7 days; format: functional, organism-based; conditions: 168 h
[10] = system: Punta Toro virus; test: Antiviral activity against Punta Toro virus in Vero cells assessed as reduction of virus plaque formation after 7 days; format: functional, organism-based; conditions: 168 h
[11] = system: Coxsackievirus B4; test: Antiviral activity against coxsackie B4 virus in HeLa cells assessed as reduction of virus plaque formation after 7 days; format: functional, organism-based; conditions: Enterovirus B, 168 h
[12] = system: HEp-2; test: Growth inhibition of Hep2 cells after 72 hrs by MTT assay; format: functional, cell-based; conditions: Homo sapiens, HEp-2, 72 h
In short: (§2)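 Tumor lines grown as monolayers in DMEM with 10% FBS, 2 mM L-glutamine and penicillin. Freshly diluted compounds added, solvent tested at matching concentrations; after 72 h growth measured by MTT. IC50 obtained by linear regression of concentrations bracketing 50% growth; mean of three separate experiments.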

[13] = system: HeLa; test: Growth inhibition of HeLa cells after 72 hrs by MTT assay; format: functional, cell-based; conditions: Homo sapiens; in short: as §2
[14] = system: MIA PaCa-2; test: Growth inhibition of MiaPaCa2 cells after 72 hrs by MTT assay; format: functional, cell-based; conditions: Homo sapiens, MIA PaCa-2, 72 h; in short: as §2
[15] = system: SW-620; test: Growth inhibition of SW620 cells after 72 hrs by MTT assay; format: functional, cell-based; conditions: Homo sapiens, SW-620, 72 h; in short: as §2
[16] = system: MCF7; test: Growth inhibition of MCF7 cells after 72 hrs by MTT assay; format: functional, cell-based; conditions: Homo sapiens, MCF7, 72 h; in short: as §2
[17] = system: L1210; test: Growth inhibition of mouse L1210 cells after 72 hrs by MTT assay; format: functional, cell-based; conditions: L1210, 72 h
[18] = Growth inhibition of human Molt4/C8 cells after 72 hrs by MTT assay; format: functional, cell-based; conditions: MOLT-4, 72 h
[19] = system: CCRF-CEM; test: Growth inhibition of human CEM cells after 72 hrs by MTT assay; format: functional, cell-based

SMILES | pEC50 [1] | pEC50 [2] | pEC50 [3] | pEC50 [4] | MCC at 168 h [5] [µM] | CC50 at 168 h [6] [µM] | pEC50 [7] | pEC50 [8] | pEC50 [9] | pEC50 [10] | pEC50 [11] | pIC50 [12] | pIC50 [13] | pIC50 [14] | pIC50 [15] | pIC50 [16] | pIC50 [17] | pIC50 [18] | pIC50 [19]
COc1cc(/C=C(\C)c2ccc(F)cc2)nc(OC)n1 | < 4.70 | < 4.70 | < 4.70 | < 4.70 | 100 | 88 | < 4.40 | < 4.40 | < 4.40 | 4.40 | < 4.40 | 4.70 | 4.77 | < 4.00 | 4.25 | 4.80 | < 3.70 | < 3.70 | 4.13
COc1nc(C)c(Br)c(OC)n1 | < 4.00 | < 4.00 | < 4.00 | 4.06 | ≥ 100 | 18 | < 3.70 | < 3.70 | < 3.70 | < 3.70 | < 3.70 | < 4.00 | < 4.00 | < 4.00 | < 4.00 | < 4.00 | < 3.70 | < 3.70 | < 3.70
Nc1ncnc2c1ncn2C[C@H](O)CO [(S)-DHPA] |  |  |  |  |  |  | < 3.60 | < 3.60 | < 3.60 | < 3.60 | < 3.60 |  |  |  |  |  |  |  | 
Nc1ccn(C[C@@H](CO)OCP(=O)(O)O)c(=O)n1 [CIDOFOVIR] | 6.39 | 6.39 |  |  | ≥ 1270 | 51 |  |  |  |  |  |  |  |  |  |  |  |  | 
COc1cc(/C=C(/O)c2ccc(F)cc2)nc(OC)n1 | < 4.00 | 4.42 | < 4.00 | < 4.70 | > 100 | > 100 | < 3.70 | < 3.70 | 3.70 | < 3.70 | 4.62 | < 4.00 | < 4.00 | < 4.00 | ≤ 4.00 | ≤ 4.00 | < 3.70 | < 3.70 | 3.72
COc1cc(CC(C)(O)c2ccc(F)cc2)nc(OC)n1 (stereo unspecified) | < 4.00 | 4.23 | < 4.00 | < 4.00 | > 100 | > 100 | 3.92 | 3.70 | < 3.70 | 3.92 | 4.40 | < 4.00 | < 4.00 | < 4.00 | < 4.00 | < 4.00 | < 3.70 | < 3.70 | < 3.70
NC(=O)c1ncn([C@@H]2O[C@H](CO)[C@@H](O)[C@H]2O)n1 [RIBAVIRIN] |  |  |  |  |  |  | 3.82 | 3.60 | 4.30 | 3.82 | 3.82 |  |  |  |  |  |  |  | 
COc1cc(CC(C)(CF)OC(C)=O)nc(OC)n1 (stereo unspecified) | < 4.83 | < 4.83 | 5.09 | 5.13 | 73.5 | 50 | < 4.54 | < 4.54 | < 4.54 | < 4.54 | < 3.83 | 4.75 | 4.93 | 4.41 | 4.52 | 4.74 | 4.66 | 4.32 | 4.69
COc1cc(CC(C)(O)CF)nc(OC)n1 (stereo unspecified) | < 4.00 | < 4.00 | < 4.00 | < 4.00 | > 100 | > 100 | < 3.70 | < 3.70 | < 3.70 | < 3.70 | < 3.70 | < 3.70 | < 3.70 | < 3.70 | < 3.70 | < 3.70 | < 3.70 | < 3.70 | < 3.70
O=c1[nH]c(=O)n([C@H]2C[C@H](O)[C@@H](CO)O2)cc1/C=C/Br [BRIVUDINE] |  |  | 7.85 | 3.77 | ≥ 1200 | 408 | < 3.60 | < 3.60 | < 3.60 | < 3.60 | < 3.60 |  |  |  |  |  |  |  | 
CC(=O)OC(C)(CF)Cc1cc(O)nc(O)n1 (stereo unspecified) | < 4.00 | < 4.00 | < 4.00 | < 4.00 | > 100 | > 100 | < 3.70 | < 3.70 | < 3.70 | < 3.70 | < 3.70 | < 3.70 | < 3.70 | < 3.70 | < 3.70 | < 3.70 | < 3.70 | < 3.70 | < 3.70
Nc1nc2c(ncn2COCCO)c(=O)[nH]1 [ACYCLOVIR] |  |  |  |  | > 1780 | 649 |  |  |  |  |  |  |  |  |  |  |  |  | 
COc1nc(C)c(-c2ccccc2)c(OC)n1 | < 4.70 | < 4.70 | < 4.70 | < 4.70 | 100 | 34 | < 4.40 | < 4.40 | < 4.40 | 4.40 | < 4.40 | < 4.00 | 4.05 | < 4.00 | < 4.00 | < 4.00 | 4.11 | 4.15 | 4.37
Nc1nc2c(ncn2COC(CO)CO)c(=O)[nH]1 [GANCICLOVIR] | 5.32 | 5.89 |  |  | > 1580 | 172 |  |  |  |  |  |  |  |  |  |  |  |  | 

Reference: ChEMBL document CHEMBL1145384, “Novel C-6 fluorinated acyclic side chain pyrimidine derivatives: synthesis, (1)H and (13)C NMR conformational studies, and antiviral and cytostatic evaluations” (J Med Chem, 2007)
